Data: ChEMBL document CHEMBL3259808, “Optimization of antitrypanosomatid agents: identification of nonmutagenic drug candidates with in vivo activity” (J Med Chem, 2014)

Assays:
[1] = tested on: Trypanosoma cruzi; test: Antitrypanosomal activity against Trypanosoma cruzi Tulahuen 2 epimastigotes assessed as growth inhibition after 5 days; assay type: functional, organism-based; conditions: Trypanosoma cruzi, Tulahuen 2, 120 h
How it was run: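 Epimastigotes were grown axenically at 28 °C in BHI-tryptose with 5% FBS and seeded from a 5–7 day culture at 1 × 10⁶ cells/mL. Drug from a DMSO stock was added (final DMSO ≤0.4%; the control contained 0.4% DMSO). Duplicates were run. A600 was read at day 5, and % inhibition was calculated relative to day-0 and control readings. IC50 = concentration that halves the absorbance ratio.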

[2] = Selectivity index, ratio of IC50 for mouse J774.1 cells to IC50 for Trypanosoma cruzi Tulahuen 2 epimastigotes; assay type: toxicity; conditions: read-out: Ratio IC50
How it was run: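 J774.1 macrophages grown in DMEM with 10% heat-inactivated FCS and allowed to attach 48 h, then exposed 48 h at 37 °C to 12.5–400.0 μM. Triplicates. MTT 0.1 mg/mL for 3 h, read at 560 nm; IC50 by linear regression against the solvent control. SI = IC50 J774.1 / parasite IC50 (Sylvio X-10 amastigotes or Tulahuen 2 epimastigotes, the latter measured by A600 growth inhibition at day 5).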

[3] = tested on: Salmonella typhimurium; test: Mutagenic activity in Salmonella typhimurium TA98 at 0.3 to 40 ug/plate by Ames test; assay type: toxicity, organism-based; conditions: salmonella enterica subsp. enterica serovar typhimurium
How it was run: (§1)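 Ames plate-incorporation assay with S. typhimurium TA98 in Vogel-Bonner E minimal glucose agar. Toxicity toward the bacteria was checked first. DMSO solutions were run in triplicate at five consecutive third-dilutions, starting at the highest non-toxic dose. Positive controls were 4-nitro-o-phenylenediamine (20.0 μg/plate) and 2-aminofluorene (10.0 μg/plate); DMSO was the negative control. Revertants were counted manually. A compound was called mutagenic when revertants were at least twice the negative control at two or more consecutive doses.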

[4] = tested on: Salmonella typhimurium; test: Mutagenic activity in Salmonella typhimurium TA98 at 0.3 to 40 ug/plate by Ames test in presence of mouse liver S9 fraction; assay type: toxicity, organism-based; conditions: salmonella enterica subsp. enterica serovar typhimurium; how it was run: as §1
[5] = tested on: Trypanosoma cruzi; test: Antitrypanosomal activity against Trypanosoma cruzi Sylvio X-10 amastigotes infected in African green monkey Vero cells assessed as eradication of amastigotes after 72 hrs by Giemsa staining-based assay; conditions: Trypanosoma cruzi, Sylvio X-10, Vero, 72 h
[6] = Selectivity index, ratio of IC50 for African green monkey Vero cells to IC50 for Trypanosoma cruzi Sylvio X-10 amastigotes; assay type: toxicity, cell-based; conditions: read-out: Ratio IC50
How it was run: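 VERO cytotoxicity: cells exposed 48 h at 37 °C, 5% CO2 to serial dilutions from a maximum of 2000 μM (DMSO stocks; DMSO <0.1% control); growth inhibition read by MTT at 570 nm. Amastigote IC50: Sylvio X-10-infected VERO cells, five doses, infected cells counted among 300 (Giemsa), quadruplicate, three experiments, sigmoidal fit. SI = IC50 VERO / IC50 amastigote.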

[7] = tested on: Trypanosoma cruzi; test: Antitrypanosomal activity against Trypanosoma cruzi CL Brener infected in BALB/c mouse assessed as peak of maximum parasitemia at 192 umol/kg/day, po for 14 days administered in saline and tween 80 measured up to 60 days relative to control; assay type: functional
How it was run: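 Male BALB/c mice (30 days old, 25–30 g, SPF) were infected i.p. with 10³ blood trypomastigotes, n = 8/group. Daily oral gavage in saline/Tween 80 (4:1) ran for 14 days from day 6 post-infection; controls received vehicle only. Parasitemia was counted weekly in tail-vein blood by hemocytometer for 60 days, and survival was recorded.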

[8] = tested on: Trypanosoma cruzi; test: Antitrypanosomal activity against Trypanosoma cruzi CL Brener infected in BALB/c mouse assessed as mouse survival at 192 umol/kg/day, po for 14 days administered in saline and tween 80 measured up to 60 days relative to control; assay type: functional

C=CCn1c(C)cs\c1=N/N=C/C=C/c1cccs1
IC50 [1]: > 25 µM | selectivity ratio [2]: < 7 | Activity [3]: Non-toxic | Activity [4]: Non-toxic

O=C(Cn1ccnc1[N+](=O)[O-])NCc1ccccc1 [BENZNIDAZOLE]
IC50 [1]: 7 µM | IC50 [5]: 3.3 µM | selectivity ratio [6]: 300 | Time [7]: 42 days | survival at 192 µmol/kg [8]: 100%
